The target of this test is T1, OR2J2 (Homo sapiens) (UniProt O76002).
T1 sequence (whole entry): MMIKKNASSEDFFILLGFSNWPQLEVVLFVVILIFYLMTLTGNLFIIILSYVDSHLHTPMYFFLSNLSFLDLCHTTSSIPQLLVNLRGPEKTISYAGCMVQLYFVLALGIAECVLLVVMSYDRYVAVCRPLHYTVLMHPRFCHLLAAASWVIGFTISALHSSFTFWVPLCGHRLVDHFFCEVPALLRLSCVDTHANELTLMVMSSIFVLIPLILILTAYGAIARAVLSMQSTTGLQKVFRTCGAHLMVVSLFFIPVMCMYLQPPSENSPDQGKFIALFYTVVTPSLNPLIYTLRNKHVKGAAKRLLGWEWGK
Conditions: stereoisomer not certain. Summed up:
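Assay methods differ from source to source, frequently being transient luciferase assays in mammalian cell lines. For each receptor–molecule pair, the label responsive (active) applies when the original authors judged the measured signal statistically different from baseline, and non-responsive (inactive) applies otherwise.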
As for `CCCCOC(=O)C(C)OC(=O)CCC` (stereo not given), the “odorant receptor agonist call” value was “inactive”.
The value for `CCCC(=O)C(C)=O` was “inactive”.
The value for `CCCCCCCO` was “active”; that for `CCC(=O)C(=O)CC` was “inactive”.
The value for `CC12CCC(CC1=O)C2(C)C` (stereo not given) was “inactive”; that for `CCCCCCCCCC(=O)[O-].[H+]` was “inactive”.
As to `CCCC(C)=O`, the “odorant receptor agonist call” value is “inactive”.
The value for `CCCCCC(=O)CC` was “inactive”; that for `CCCCCCC(C)=O` was “inactive”; that for `CCCCCOC(=O)CCCCC` was “inactive”.
On to `CCCCCCCCC(=O)O`, for which the “odorant receptor agonist call” value was “inactive”.
The result for `CCCCCC=O` reads “inactive”; that for `c1ccccc1`, “inactive”.
The value for `CCCCCCCC(C)=O` was “inactive”; that for `CCCCCCOC(C)=O` was “inactive”.
The value for `C=CCOC(=O)CCCCCC` was “inactive”; that for `CCCCCCC(=O)[O-].[H+]` was “inactive”; that for `C=C(C)C1CCC(C)C(=O)C1` (stereo not given) was “inactive”.
Take `O=C(c1ccccc1)c1ccccc1`: the “odorant receptor agonist call” value was “inactive”.
The value for `CCCCCCCC(=O)[O-].[H+]` was “inactive”; that for `CCC(C(=O)O)c1ccccc1` (stereo not given) was “inactive”; that for `CCCCCC1=C(C)CCC1=O` was “inactive”.
The result for `CCCCCCCCCS` reads “inactive”; that for `CCOC(=O)C(C)C`, “inactive”.
The result for `CCCCCCCCCO` reads “active”; that for `CC(=O)OCc1ccccc1`, “inactive”.
Take `CC(C)=CCCC(C)CCO` (stereo not given): the “odorant receptor agonist call” value was “inactive”.
The value for `CCCCC(=O)CC` was “inactive”; that for `CCCCCCCCS` was “inactive”.
`CC(=O)OCC=C(C)C`: the “odorant receptor agonist call” value was “inactive”.

The values above are taken from the M2OR odorant receptor database.
